Results from ChEMBL document CHEMBL1152895, “Diacylhydrazine derivatives as novel potential chitin biosynthesis inhibitors: design, synthesis, and structure-activity relationship” (Eur J Med Chem, 2009).
Active and inactive are the calls of the source. The calls are words filed in the database; no cut-off is given here.

System: Saccharomyces cerevisiae
Assay: Inhibition of yeast chitin synthase at 100 ug/mL by high throughput assay
Method in brief: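 Cell-extract enzymatic assay of chitin synthesis. Cells were pelleted at 1500 × g for 10 min at 4 °C, then broken by grinding with glass beads under liquid nitrogen. Activity was scored as percent inhibition, also converted to D = log[a/(100−a)] − log Mw.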

Row | SMILES | inhibition
1 | CCCCC(CCCC)N(NC(=O)c1ccc(CC)cc1)C(=O)c1ccc2c(c1)OCO2 | Active
2 | CCCCC(CCCC)N(NC(=O)c1cccc(OC)c1)C(=O)c1ccccc1 | Active
3 | CCCCC(CCCC)N(NC(=O)c1ccc(Cl)cc1)C(=O)c1cc(C)cc(C)c1 | Active
4 | CCCCC(CCCC)N(NC(=O)c1ccc(CC)cc1)C(=O)c1ccccc1OC | 79%
5 | CCCCC(CCCC)N(NC(=O)c1ccc(CC)cc1)C(=O)c1cc(C)cc(C)c1 | Active
6 | CCCCC(CCCC)N(NC(=O)c1ccc(Cl)cc1Cl)C(=O)c1cc(C)cc(C)c1 | Active
7 | CCCCC(CCCC)N(NC(=O)c1ccc(CC)cc1)C(=O)c1ccccc1Cl | Active
8 | CCCCC(CCCC)N(NC(=O)c1ccccc1Cl)C(=O)c1ccccc1OC | 81%
9 | CCCCC(CCCC)N(NC(=O)c1cc(OC)c(OC)c(OC)c1)C(=O)c1ccccc1Cl | Active
10 | CCCCC(CCCC)N(NC(=O)c1ccccc1Cl)C(=O)c1ccc(F)cc1 | Active
11 | CCCCC(CCCC)N(NC(=O)c1ccccc1Cl)C(=O)c1ccccc1 | Active
12 | CCCCC(CCCC)N(NC(=O)c1cc(OC)c(OC)c(OC)c1)C(=O)c1cc(F)c(OC)c(F)c1F | Active
13 | CCCCC(CCCC)N(NC(=O)c1cc(OC)c(OC)c(OC)c1)C(=O)c1cc(C)cc(C)c1 | Active
14 | CCCCC(CCCC)N(NC(=O)c1cc(C)cc(C)c1)C(=O)c1ccc(CC)cc1 | Active
15 | CCCCC(CCCC)N(NC(=O)c1ccc(CC)cc1)C(=O)c1cc(F)c(OC)c(F)c1F | Active
16 | CCCCC(CCCC)N(NC(=O)c1ccccc1Cl)C(=O)c1cccc(F)c1 | Active
17 | CCCCC(CCCC)N(NC(=O)c1ccc(CC)cc1)C(=O)CCl | Active
18 | CCCCC(CCCC)N(NC(=O)c1ccccc1Cl)C(=O)c1cc(C)cc(C)c1 | Active
19 | CCCCC(CCCC)N(NC(=O)c1ccc(Cl)cc1)C(=O)c1ccccc1OC | Active
